In ChEMBL document CHEMBL1949532, “Novel dendrimeric lipopeptides with antifungal activity” (Bioorg Med Chem Lett, 2012):
pEC50, pIC50: −log10 of the molar value. ≈ marks a conversion by molar mass, not a printed value. Calls of active or inactive are those of the source. The calls are words filed in the database; no cut-off is given here.

How the values were obtained:
[1] = test system: Staphylococcus aureus; assay: Antibacterial activity against Staphylococcus aureus ATCC 25923 after 18 to 24 hrs by serial broth microdilution susceptibility test; format: functional
Procedure, shortened: (§1)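 MIC determined by serial microdilution in microplates. Candida inocula were prepared in L-glutamine-deficient RPMI-1640 medium.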

[2] = test system: Pseudomonas aeruginosa; assay: Antibacterial activity against Pseudomonas aeruginosa ATCC 27853 after 18 to 24 hrs by serial broth microdilution susceptibility test; format: functional; procedure, shortened: as §1
[3] = test system: Escherichia coli; assay: Antibacterial activity against Escherichia coli ATCC 25922 after 18 to 24 hrs by serial broth microdilution susceptibility test; format: functional; procedure, shortened: as §1
[4] = test system: Staphylococcus aureus; assay: Antibacterial activity against Staphylococcus aureus ATCC 43300 after 18 to 24 hrs by serial broth microdilution susceptibility test; format: functional; procedure, shortened: as §1
[5] = test system: Klebsiella pneumoniae subsp. pneumoniae; assay: Antibacterial activity against Klebsiella pneumoniae subsp. pneumoniae ATCC 13882 after 18 to 24 hrs by serial broth microdilution susceptibility test; format: functional; procedure, shortened: as §1
[6] = test system: Bordetella bronchiseptica; assay: Antibacterial activity against Bordetella bronchiseptica ATCC 4617 after 18 to 24 hrs by serial broth microdilution susceptibility test; format: functional; procedure, shortened: as §1
[7] = test system: Acinetobacter baumannii; assay: Antibacterial activity against Acinetobacter baumannii ATCC 19606 after 18 to 24 hrs by serial broth microdilution susceptibility test; format: functional; details: ATCC 19606 = CIP 70.34 = JCM 6841; procedure, shortened: as §1
[8] = test system: Escherichia coli; assay: Antibacterial activity against Escherichia coli ATCC BAA-198 after 18 to 24 hrs by serial broth microdilution susceptibility test; format: functional; procedure, shortened: as §1
[9] = test system: Candida albicans; assay: Antifungal activity against Candida albicans ATCC 90028 after 24 to 48 hrs by serial broth microdilution susceptibility test; format: functional; procedure, shortened: as §1
[10] = test system: Candida parapsilosis; assay: Antifungal activity against Candida parapsilosis ATCC 22019 after 24 to 48 hrs by serial broth microdilution susceptibility test; format: functional; details: Lodderomyces parapsilosis; procedure, shortened: as §1
[11] = test system: Pichia kudriavzevii; assay: Antifungal activity against Candida krusei ATCC 6258 after 24 to 48 hrs by serial broth microdilution susceptibility test; format: functional; procedure, shortened: as §1
[12] = Toxicity in human erythrocytes assessed as hemolysis at above MIC after 30 mins by spectrophotometry; format: cell-based; details: erythrocyte, 0.5 h
Procedure, shortened: (§2)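 Human erythrocytes suspended in PBS were exposed to lipopeptides at 0.001–0.4 mmol/l and hemolysis was measured.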

[13] = Toxicity in human erythrocytes suspended in L-glutamine deficient RPMI-1640 assessed as hemolysis after 30 mins by spectrophotometry relative to human erythrocytes suspended in PBS buffer; format: cell-based; details: erythrocyte, 0.5 h
Procedure, shortened: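 Hemolysis was measured for human erythrocytes resuspended in L-glutamine-deficient RPMI-1640 (the Candida MIC medium) and compared with erythrocytes suspended in PBS.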

[14] = test system: Candida albicans; assay: Antifungal activity against Candida albicans ATCC 10231 assessed as alteration in cell envelope at 4 uM after 2 hrs by scanning electron microscopy; format: functional, organism-based
[15] = test system: Candida albicans; assay: Antifungal activity against Candida albicans ATCC 10231 assessed as leakage of intracellular contents at 4 uM after 2 hrs by scanning electron microscopy; format: functional, organism-based
[16] = test system: Candida albicans; assay: Antifungal activity against Candida albicans ATCC 10231 assessed as massive destruction of cell surface at 64 uM after 2 hrs by scanning electron microscopy; format: functional, organism-based
[17] = (§3) Inhibition of beta (1,3) glucan synthase in Candida albicans cell membrane using UDP-Glc as substrate assessed as aniline blue-glucan complex formation by microtiter-based fluorescence method
Procedure, shortened: (§4)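 β(1,3)-glucan synthase in the membrane fraction of C. albicans was assayed by a microtiter-based fluorescence method across a concentration range. Values are means of three independent experiments (SD); IC50 was determined.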

[18] = Toxicity in human erythrocytes assessed as hemolysis at 100 uM after 30 mins by spectrophotometry; format: cell-based, Erythrocyte; details: read-out: Activity; procedure, shortened: as §2
[19] = Toxicity in human erythrocytes assessed as hemolysis at 300 uM after 30 mins by spectrophotometry; format: cell-based, Erythrocyte; details: read-out: Activity; procedure, shortened: as §2
[20] = test system: Candida albicans; assay: Antifungal activity against Candida albicans ATCC 10231 assessed as morphological changes at < 60 uM after 6 hrs by calcofluor white and aniline blue staining-based fluorescence microscopy; format: functional, organism-based
Procedure, shortened: (§5)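 C. albicans ATCC 10231 yeast cells were incubated with compound for 6 h, at up to 2×MIC. Chitin was stained with Calcofluor White and glucan with Aniline Blue, then cells were examined by fluorescence microscopy against untreated controls.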

[21] = test system: Candida albicans; assay: Antifungal activity against Candida albicans ATCC 10231 assessed as pseudohyphae formation at 120 uM after 6 hrs by calcofluor white and aniline blue staining-based fluorescence microscopy; format: functional, organism-based; procedure, shortened: as §5
[22] = test system: Candida albicans; assay: as §3; procedure, shortened: as §4
[23] = test system: Candida albicans; assay: Inhibition of beta (1,3) glucan synthase in Candida albicans cell membrane using UDP-Glc as substrate assessed as aniline blue-glucan complex formation at 187 uM by microtiter-based fluorescence method; procedure, shortened: as §4
[24] = test system: Candida albicans; assay: Antifungal activity against Candida albicans ATCC 10231 assessed as increase in intracellular potassium release after 30 mins; format: functional, organism-based
Procedure, shortened: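 Efflux of K+ from C. albicans cells was monitored continuously with a potassium-selective electrode. Release was expressed relative to a positive control, and EK50 was taken as the concentration releasing 50% of intracellular potassium.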

[25] = Toxicity in human erythrocytes assessed as hemolysis at 50 uM after 30 mins by spectrophotometry; format: cell-based, Erythrocyte; details: read-out: Activity; procedure, shortened: as §2

SMILES | MIC [1] [µM] | MIC [2] [µM] | MIC [3] [µM] | MIC [4] [µM] | MIC [5] [µM] | MIC [6] [µM] | MIC [7] [µM] | MIC [8] [µM] | MIC [9] [µM] | MIC [10] [µM] | MIC [11] [µM] | pIC50 [17] | hemolysis at 0.5 h, 100 µM [18] [%] | further results
CCCCCCCCCCCCNC(=O)[C@H](Cc1ccccc1)NC(=O)[C@H](CCCCNC(=O)[C@H](CCCCN)NC(=O)OCc1ccccc1)NC(=O)[C@H](CCCCN)NC(=O)OCc1ccccc1.Cl.Cl | 15 | 64 | 30 | 8 | 121 | 7 | 121 | 8 | 8 | 8 | 8 | 4.30 |  | Activity [12]: Toxic; Activity [13]: Non-toxic; Activity [14]: Active; Activity [15]: Active; Activity [16]: Active
O=C/C=C/c1ccccc1 [CINNAMALDEHYDE] |  |  |  |  |  |  |  |  |  |  |  | 2.94 |  | 
CCCCCCCCNC(=O)[C@H](Cc1ccccc1)NC(=O)[C@H](CCCCNC(=O)[C@@H](N)CCCCNC(=O)OCc1ccccc1Cl)NC(=O)[C@@H](N)CCCCNC(=O)OCc1ccccc1Cl | 30 (≈ 29.9 µg/mL) | 120 (≈ 120 µg/mL) | 8 (≈ 7.98 µg/mL) | 8 (≈ 7.98 µg/mL) | 119 (≈ 119 µg/mL) | 7 (≈ 6.99 µg/mL) | 60 (≈ 59.9 µg/mL) | 8 (≈ 7.98 µg/mL) | 60 (≈ 59.9 µg/mL) | 15 (≈ 15 µg/mL) | 15 (≈ 15 µg/mL) |  | 1 | hemolysis at 0.5 h, 300 µM [19]: 10%; Activity [20]: inactive; Activity [21]: Active; inhibition [22]: Dose-dependent effect; inhibition [23]: 43%; Activity [24]: Dose-dependent effect; pEC50 ([24]; Candida albicans, ATCC 10231, 0.5 h): 4.77
OC(Cn1cncn1)(Cn1cncn1)c1ccc(F)cc1F [FLUCONAZOLE] |  |  |  |  |  |  |  |  | 13 (≈ 3.98 µg/mL) |  |  |  |  | 
CCCCCCCCNC(=O)[C@H](Cc1ccccc1)NC(=O)[C@H](CCCCNC(=O)[C@H](CCCCN)NC(=O)OCc1ccccc1Cl)NC(=O)[C@H](CCCCN)NC(=O)OCc1ccccc1Cl | 16 (≈ 16 µg/mL) | 32 (≈ 31.9 µg/mL) | 32 (≈ 31.9 µg/mL) | 16 (≈ 16 µg/mL) | 128 (≈ 128 µg/mL) | 8 (≈ 7.98 µg/mL) | > 256 | 32 (≈ 31.9 µg/mL) | 32 (≈ 31.9 µg/mL) | 16 (≈ 16 µg/mL) | 16 (≈ 16 µg/mL) |  | 10 | 
CCCCCCCCNC(=O)[C@H](Cc1ccccc1)NC(=O)[C@H](CCCCNC(=O)[C@@H](N)CCCCN)NC(=O)[C@@H](N)CCCCN | 128 (≈ 84.6 µg/mL) | > 256 | > 256 | 128 (≈ 84.6 µg/mL) | > 256 | 32 (≈ 21.2 µg/mL) | > 256 | > 256 | 256 (≈ 169 µg/mL) | 64 (≈ 42.3 µg/mL) | 128 (≈ 84.6 µg/mL) |  |  | hemolysis at 0.5 h, 300 µM [19]: 10%
CCCCCCCCCCCCNC(=O)[C@H](Cc1ccccc1)NC(=O)[C@H](CCCCNC(=O)[C@H](CCCCN)NC(=O)OCc1ccccc1Cl)NC(=O)[C@H](CCCCN)NC(=O)OCc1ccccc1Cl | 32 (≈ 33.7 µg/mL) | 64 (≈ 67.5 µg/mL) | 32 (≈ 33.7 µg/mL) | 16 (≈ 16.9 µg/mL) | > 256 | 8 (≈ 8.43 µg/mL) | > 256 | 32 (≈ 33.7 µg/mL) | 8 (≈ 8.43 µg/mL) | 8 (≈ 8.43 µg/mL) | 8 (≈ 8.43 µg/mL) | 4.30 | 13 | hemolysis at 0.5 h, 50 µM [25]: 10%
